The list is not random: actives were taken first. Their share in the collection is about 3.8%.
KCNQ1 act = potentiators or activators of KCNQ1 channel, primary screen, cell-based, thallium flux, high-throughput; Potassium voltage-gated channel subfamily KQT member 1 (Homo sapiens), P51787; CHO-K1 KCNQ1, thallium flux FluxOR fluorescence; stronger effect = higher value; B-score at 10 µM; actives 0.35% (n = 310,000); AID 2648, 2010;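 active means fluorescence ratio B-score, a plate-corrected score, at least three library SD, with initial intensity B-score within 5 SD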
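Medium – assay buffer, equal DMSO in all wells · Material – CHO-K1 cell line with stable KCNQ1 potassium channel expression · Signal – kinetic FluxOR thallium fluorescence, 10-s 1-Hz baseline, 110-s post-stimulus read · Compound – single concentration per compound, DMSO matched to controls · Schedule – 37 °C overnight plating, 90-min dark dye load, 20-min compound pretreatment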
Kir21 block = inhibitors of mouse Kir2.1 inward-rectifier potassium channel | AID 1672, 2009 | actives 0.85% (n = 310,000) | Inward rectifier potassium channel 2 (Mus musculus), P35561 | HEK293-Kir2.1, FluxOR thallium flux fluorescence; stronger effect = lower value | B-score at 10 µM;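 active means fluorescence ratio B-score at or below minus 3 SD of library scores, with starting-brightness B-score within 2 SD, cut at about -4.2 in these data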;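 further: channel flux triggered by added potassium and thallium sulfate stimulus; B-score of peak minus minimum fluorescence over baseline after thallium stimulus; more negative B-score means stronger Kir2.1 block with less thallium influx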
KCNK9 block = KCNK9 potassium channel inhibitors, primary screen, HEK293 cells, thallium flux | actives 1.2% (n = 310,000) | FluxOR thallium flux fluorescence; stronger effect = lower value | B-score at 10 µM | Potassium channel subfamily K member 9 (Homo sapiens), Q9NPC2;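 active means ratio B-score over 3 SD below the library mean, with starting fluorescence within 5 SD of its mean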;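 further: negative B-score means less thallium flux so channel inhibition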
KCNQ1 block = inhibitors of human KCNQ1 channel, primary screen, cell-based, thallium flux, high-throughput. Potassium voltage-gated channel subfamily KQT member 1 (Homo sapiens), P51787. CHO-K1 KCNQ1, FluxOR thallium flux fluorescence; stronger effect = higher value. B-score at 10 µM. actives 1.3% (n = 310,000). AID 2642, 2010;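 active means compounds whose thallium flux B-score, printed positive for inhibition, exceeds three library SD while starting fluorescence stays within three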;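 further: channel opened by potassium depolarization with thallium stimulus after 20 min compound exposure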
KCNK3 inh = human KCNK3 channel inhibitors, primary screen, CHO cells, FluxOR thallium flux, B-score. AID 602410, 2012. actives 0.84% (n = 340,000). Potassium channel subfamily K member 3 (Homo sapiens), O14649. B-score at 10 µM. FluxOR fluorescence; stronger effect = lower value;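 active means B-score under library mean minus 4 SD, starting fluorescence ratio at most library mean plus 5 SD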;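 further: more negative B-score means stronger inhibition of thallium flux through KCNK3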
hERG rescue = hERG rescue from dofetilide block, primary screen, cell-based, CHO-hERG, FluxOR thallium flux, dofetilide IC70 | Voltage-gated inwardly rectifying potassium channel KCNH2 (Homo sapiens), Q12809 | dofetilide IC70 present | activation (rescue from dofetilide block), less the hit threshold, % at 10 µM | actives 0.51% (n = 310,000) | AID 1511, 2009;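 active means activation above the mean of controls blocked by dofetilide plus 5 SD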;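 further: thallium influx through hERG after potassium depolarization seen as dye fluorescence rise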
KCNQ1 block val = KCNQ1 potassium channel inhibitors, confirmation, cell-based, Tl flux, duplicate; AID 588353, 2011; KCNQ1 cell line, FluxOR thallium flux fluorescence; actives 93% (n = 1,600); inhibition, % at 10 µM; shares compounds with KCNQ1 block;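 active means primary screen active, with duplicate mean exceeding buffer control mean plus 3 SD of buffer wells, cut at about 28% in these data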;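 further: 0% = buffer control ratio and 100% = XE991 inhibitor control ratio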
CHO Tl flux = thallium flux effects in parental CHO cells, counter-screen for KCNQ1 inhibitor project, cell-based, Tl flux | shares compounds with KCNQ1 block | parental CHO-K1, FluxOR thallium flux fluorescence ratio; stronger effect = lower value; zero means no signal rise above baseline | fluorescence ratio (Tl flux) at 10 µM | actives 21% (n = 1,600);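 active means mean of duplicate thallium-flux fluorescence ratios in parental host cells more than 5 SD below the buffer control mean, cut at about 0.38 in these data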;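 further: ratio is peak minus minimum fluorescence divided by baseline fluorescence; actives read low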
KCNQ1 ephys val = KCNQ1 channel inhibitors, confirmation, orthogonal assay, cell-based, automated electrophysiology. shares compounds with KCNQ1 block. KCNQ1-CHO cells, automated patch clamp current. calls only at 10 µM. actives 20% (n = 490);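 active means KCNQ1 current drop exceeding 3 SD of negative control wells, seen in both duplicate runs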;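 further: steady state current during a 2 s step from -80 to +40 mV; negative values mean current inhibition and positive values mean potentiation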
KCNQ2 inh = KCNQ2 channel inhibition, selectivity assay for KCNQ1 inhibitor project, cell-based; shares compounds with KCNQ1 block; KCNQ2 cells, FluxOR thallium flux fluorescence; inhibition, % at 10 µM; actives 71% (n = 1,600);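 active means mean percent inhibition of the KCNQ2 thallium signal more than 5 SD above the buffer-only control wells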;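 further: KCNQ2 expressed in CHO cells; 0% = buffer control wells and 100% = XE-991 inhibitor control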
Target sequence (O88943 whole entry, looked up): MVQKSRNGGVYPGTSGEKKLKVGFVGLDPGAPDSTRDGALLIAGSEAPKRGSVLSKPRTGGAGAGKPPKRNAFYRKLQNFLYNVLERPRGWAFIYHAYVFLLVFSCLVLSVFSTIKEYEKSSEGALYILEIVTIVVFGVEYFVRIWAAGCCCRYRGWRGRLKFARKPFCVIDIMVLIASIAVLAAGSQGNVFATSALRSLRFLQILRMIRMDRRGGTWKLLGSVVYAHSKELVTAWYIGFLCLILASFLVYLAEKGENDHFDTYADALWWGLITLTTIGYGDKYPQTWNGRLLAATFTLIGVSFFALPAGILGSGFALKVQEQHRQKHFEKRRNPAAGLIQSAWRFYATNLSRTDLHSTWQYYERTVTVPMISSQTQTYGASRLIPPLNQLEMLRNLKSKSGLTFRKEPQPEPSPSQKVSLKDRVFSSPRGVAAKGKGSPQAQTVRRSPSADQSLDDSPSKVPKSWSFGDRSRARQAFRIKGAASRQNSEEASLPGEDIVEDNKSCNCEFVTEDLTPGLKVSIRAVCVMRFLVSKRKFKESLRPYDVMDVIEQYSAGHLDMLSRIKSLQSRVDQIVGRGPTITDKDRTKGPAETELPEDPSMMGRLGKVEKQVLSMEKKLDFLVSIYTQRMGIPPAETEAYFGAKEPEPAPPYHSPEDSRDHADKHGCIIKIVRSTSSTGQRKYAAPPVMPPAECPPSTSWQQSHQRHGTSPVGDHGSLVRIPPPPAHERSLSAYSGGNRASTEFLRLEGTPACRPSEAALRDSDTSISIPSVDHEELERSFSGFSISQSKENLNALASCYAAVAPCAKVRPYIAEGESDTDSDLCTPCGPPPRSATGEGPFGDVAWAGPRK
KCNQ1 KCNE1 spec = KCNQ1/KCNE1 channel inhibition, selectivity assay for KCNQ1 inhibitor project, CHO-K1 cells, thallium flux, FluxOR | shares compounds with KCNQ1 block | FluxOR thallium flux fluorescence | inhibition, % at 10 µM | actives 77% (n = 1,600) | AID 652147, 2013;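 active means mean percent inhibition of duplicate wells above the buffer-only control mean plus 3 SD of those controls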;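 further: 0% = buffer only wells and 100% = XE-991 inhibitor control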
Numbers without * were called inactive; i = inactive; / = no result shown; + = active, no number.

SMILES	KCNQ1 act	Kir21 block	KCNK9 block	KCNQ1 block	KCNK3 inh	hERG rescue	KCNQ1 block val	CHO Tl flux	KCNQ2 inh	KCNQ1 KCNE1 spec	others
CCOC(=O)c1c(C)n(C)c2cc(Br)c(O)c(O)c12	i	0.39	i	6*	i	-5	0	0.5	59%*	i
CCC(O)(CC)C(=O)NN(C(=O)Nc1csc2c1CCCC2)c1ccccc1	i	0.07	i	i	i	-4	/	/	/	/
COc1ccc(S(=O)(=O)n2nc(-n3c(C)ccc3C)c3c(F)cccc32)cc1OC	i	-0.95	i	9*	i	-9	124*	0.4	107%*	138%*	KCNQ1 ephys val=i
c1ccc(Cn2nnc3c(NCc4ccc5c(c4)OCO5)nc(C4CC4)nc32)cc1	i	2.2	i	i	i	-3	/	/	/	/
NS(=O)(=O)c1cccc(NC(=O)Nc2ccc(Cl)cc2)c1	i	1.6	i	8*	i	-13	137*	0.43	101%*	108%*	KCNQ1 ephys val=i
CCOCCn1c(N2CCN(c3ccccc3)CC2)nc2c1c(=O)n(C)c(=O)n2C	i	-0.89	i	i	i	-12	/	/	/	/
O=C(NCC1(c2ccccc2)CCCC1)C1(c2ccccc2)CCCC1	i	-0.17	i	6*	i	-5	112*	0.41	108%*	152%*	KCNQ1 ephys val=i
Cc1ccc2c(C(=O)N3CCN(c4ccccc4)CC3)cc(-c3cccnc3)nc2c1C	i	0.34	i	8*	i	-18	92*	0.46	i	192%*	KCNQ1 ephys val=i
N#Cc1c(N)n(CCc2ccc(F)cc2)c2nc3ccccc3nc12	i	-0.46	i	i	i	-9	/	/	/	/
COc1cccc(-c2csc(N3CCN(C(=S)NCC(C)C)CC3)n2)c1	i	0.14	i	i	i	-6	/	/	/	/
CCCCSc1nnc(-c2ccc(C)cc2)c2ccccc12	i	-2.5	-7.1*	11*	i	-22	154*	0.43	103%*	175%*	KCNQ1 ephys val=i
CC(C)Cc1cc(C(=O)N2CCN(C(c3ccccc3)c3ccccc3)CC2)no1	i	1.1	i	7*	i	-9	136*	0.44	109%*	176%*	KCNQ1 ephys val=i
CCOc1ccc(NC(=S)NCc2ccc3c(c2)OCO3)cc1	i	0.92	i	6*	i	-8	40*	0.43	96%*	38%*
COC(=O)c1ccc(Cl)c(NC(=O)NC23CC4CC(CC(C4)C2)C3)c1	i	-1.9	i	10*	i	-18	131*	0.44	108%*	170%*
